Activity calls are given as the source filed them. The calls are words filed in the database; no cut-off is given here.
Columns and labels:
[1] = tested on: Trypanosoma cruzi; test: Antitrypanosomal activity against Trypanosoma cruzi trypomastigote infected in mouse NIH/3T3 cells after 96 hrs by luciferase reporter gene assay; settings: NIH/3T3, 96 h
[2] = tested on: NIH3T3; test: Cytotoxicity against mouse NIH/3T3 cells; format: cell-based
How it was run: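 Counterscreen on uninfected NIH 3T3 cells grown in DMEM with 10% FBS at 37 °C and 5% CO₂, run alongside the 96 h infection assay. EC50 is the mean of three independent experiments performed on different days.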

[3] = tested on: Trypanosoma cruzi; test: Antitrypanosomal activity against Trypanosoma cruzi Tulahuen infected in mouse NIH/3T3 cells after 48 to 72 hrs by beta-galactosidase reporter gene assay
[4] = tested on: Trypanosoma cruzi; test: Antitrypanosomal activity against Trypanosoma cruzi trypomastigote infected in mouse NIH/3T3 cells at 9.5 uM incubated for 3 days post infection by DAPI-staining based immunofluorescence assay; format: functional, organism-based; settings: NIH3T3
How it was run: (§1)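 NIH-3T3 cells on coverslips were infected 2 h with trypomastigotes (Tulahuen β-gal or Y luciferase), washed, then given drug for 3 days. Cells were fixed in 4% paraformaldehyde, permeabilised with Triton X-100 and stained with rabbit anti-T. cruzi (1:2000) plus Alexa 488 secondary and DAPI. Imaged at 60× oil, 50 fields per condition.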

[5] = tested on: Trypanosoma cruzi; test: Antitrypanosomal activity against Trypanosoma cruzi Y infected in mouse NIH/3T3 cells after 48 to 72 hrs by luciferase reporter gene assay
[6] = Selectivity index, ratio of EC50 for mouse NIH/3T3 cells to EC50 for Trypanosoma cruzi trypomastigote; format: toxicity, cell-based, NIH3T3; settings: read-out: Ratio EC50
[7] = tested on: Trypanosoma cruzi; test: Antitrypanosomal activity against Trypanosoma cruzi Tulahuen […] after 24 hrs by beta-galactosidase reporter gene assay; format: functional, organism-based; settings: LLC-MK2
[8] = tested on: Trypanosoma cruzi; test: Antitrypanosomal activity against Trypanosoma cruzi Y infected in […] cells after 24 hrs by luciferase reporter gene assay; format: functional, organism-based
How it was run: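 Y strain expressing firefly luciferase, trypomastigotes from LLC-MK2 cultures, infecting NIH/3T3 host cells (50 000 cells and 50 000 parasites per well). Drug added at infection (top 50 μM, DMSO <0.5%, duplicates) and washed out at 24, 48 or 72 h. D-luciferin at 150 μg/mL final added at 96 h, luminescence read 1 s. EC50 relative to 4 μM amphotericin B maximal inhibition.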

[9] = Metabolic stability in mouse microsomes after 20 mins; format: ADME, Microsome; settings: read-out: Stability
How it was run: (§2)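 Liver microsomes (human, mouse or rat), with or without CYP inhibitor. Read-out is percent of compound metabolized at 20 min.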

[10] = tested on: Caco-2; test: Permeability across human Caco2 cells; format: ADME, cell-based
[11] = target: T1, hERG (KCNH2) (Homo sapiens, UniProt Q12809); test: Inhibition of human ERG at 1 uM relative to control
[12] = tested on: Plasma; test: Plasma protein binding in human; format: ADME, cell-free
[13] = target: T1, hERG (KCNH2); test: Inhibition of human ERG at 10 uM relative to control
[14] = Metabolic stability in mouse microsomes after 20 mins in presence of ketoconazole; format: ADME, Microsome
How it was run: as §2

[15] = Metabolic stability in human microsomes after 20 mins in presence of quinidine; format: ADME, Microsome
How it was run: as §2

[16] = tested on: Plasma; test: Metabolic stability in human plasma after 1 to 4 hrs; format: ADME, cell-free
[17] = tested on: Plasma; test: Metabolic stability in mouse plasma after 1 to 4 hrs; format: ADME, cell-free
[18] = Metabolic stability in mouse microsomes after 20 mins in presence of quinidine; format: ADME, Microsome
How it was run: as §2

[19] = Metabolic stability in rat microsomes after 20 mins in presence of quinidine; format: ADME, Microsome
How it was run: as §2

[20] = tested on: Trypanosoma cruzi; test: Antitrypanosomal activity against Trypanosoma cruzi trypomastigote infected in mouse NIH/3T3 cells at 0.4 uM incubated for 3 days post infection by DAPI-staining based immunofluorescence assay; format: functional, organism-based; settings: NIH3T3
How it was run: as §1

[21] = Metabolic stability in rat microsomes after 20 mins; format: ADME, Microsome; settings: read-out: Stability
How it was run: as §2

[22] = tested on: Plasma; test: Plasma protein binding in mouse; format: ADME, cell-free
[23] = Metabolic stability in human microsomes after 20 mins in presence of ketoconazole; format: ADME, Microsome
How it was run: as §2

[24] = Metabolic stability in human microsomes after 20 mins; format: ADME, Microsome; settings: read-out: Stability
How it was run: as §2

[25] = Metabolic stability in rat microsomes after 20 mins in presence of ketoconazole; format: ADME, Microsome
How it was run: as §2

[26] = target: Sterol 14-alpha demethylase (Trypanosoma cruzi (strain CL Brener), UniProt Q7Z1V1); test: Binding affinity to Trypanosoma cruzi recombinant full length CYP51 by spectrophotometric analysis
How it was run: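 Purified full-length T. cruzi CYP51 (2 μM) was titrated with ligand at 0.5–10 μM, recording type 2 difference spectra at 350–450 nm, 25 °C. Apparent Kd came from ΔA425–390 versus free ligand, fitted to a rectangular hyperbola.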

Sterol 14-alpha demethylase, sequence (Q7Z1V1 whole entry): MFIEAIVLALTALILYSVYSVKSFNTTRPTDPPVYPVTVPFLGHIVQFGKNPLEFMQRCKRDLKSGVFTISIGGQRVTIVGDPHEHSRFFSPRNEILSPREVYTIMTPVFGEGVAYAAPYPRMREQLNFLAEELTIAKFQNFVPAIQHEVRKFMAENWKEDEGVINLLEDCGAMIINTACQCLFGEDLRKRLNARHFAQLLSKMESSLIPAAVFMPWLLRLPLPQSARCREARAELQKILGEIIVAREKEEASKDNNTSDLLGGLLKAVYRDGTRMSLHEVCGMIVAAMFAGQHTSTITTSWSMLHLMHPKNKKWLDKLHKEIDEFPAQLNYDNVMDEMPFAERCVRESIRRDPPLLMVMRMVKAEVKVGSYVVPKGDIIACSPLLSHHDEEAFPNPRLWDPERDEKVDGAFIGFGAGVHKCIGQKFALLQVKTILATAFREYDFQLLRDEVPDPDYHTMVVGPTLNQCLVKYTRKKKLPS
T1 sequence (Q12809 whole entry): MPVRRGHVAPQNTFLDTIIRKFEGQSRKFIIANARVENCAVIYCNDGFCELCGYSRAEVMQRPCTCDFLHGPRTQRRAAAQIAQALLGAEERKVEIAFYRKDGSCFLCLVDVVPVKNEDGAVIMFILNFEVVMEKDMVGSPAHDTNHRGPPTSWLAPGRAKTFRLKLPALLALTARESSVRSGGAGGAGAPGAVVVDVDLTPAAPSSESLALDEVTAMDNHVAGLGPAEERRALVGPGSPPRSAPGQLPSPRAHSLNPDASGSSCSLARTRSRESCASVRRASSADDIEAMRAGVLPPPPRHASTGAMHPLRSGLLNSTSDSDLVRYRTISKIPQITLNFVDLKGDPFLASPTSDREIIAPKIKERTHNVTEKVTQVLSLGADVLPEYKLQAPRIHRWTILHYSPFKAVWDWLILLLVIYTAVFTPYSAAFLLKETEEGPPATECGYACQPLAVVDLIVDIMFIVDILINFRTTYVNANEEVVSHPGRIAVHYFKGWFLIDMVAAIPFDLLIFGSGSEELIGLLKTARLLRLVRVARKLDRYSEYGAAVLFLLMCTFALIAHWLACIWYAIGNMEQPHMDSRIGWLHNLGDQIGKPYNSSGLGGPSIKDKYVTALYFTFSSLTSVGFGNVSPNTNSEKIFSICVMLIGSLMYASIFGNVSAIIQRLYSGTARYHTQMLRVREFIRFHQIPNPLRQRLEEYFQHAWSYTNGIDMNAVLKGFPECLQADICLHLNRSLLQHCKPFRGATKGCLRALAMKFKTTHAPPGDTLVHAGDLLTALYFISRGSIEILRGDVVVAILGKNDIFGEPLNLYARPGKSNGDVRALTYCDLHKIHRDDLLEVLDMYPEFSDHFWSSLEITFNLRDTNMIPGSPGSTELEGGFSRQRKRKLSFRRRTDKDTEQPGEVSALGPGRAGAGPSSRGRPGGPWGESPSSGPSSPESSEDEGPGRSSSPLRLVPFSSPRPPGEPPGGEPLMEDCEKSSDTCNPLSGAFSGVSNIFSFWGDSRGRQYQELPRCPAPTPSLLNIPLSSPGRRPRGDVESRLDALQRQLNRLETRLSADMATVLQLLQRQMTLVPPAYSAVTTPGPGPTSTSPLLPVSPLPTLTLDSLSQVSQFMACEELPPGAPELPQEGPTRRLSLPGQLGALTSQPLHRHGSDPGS

| Structure (SMILES) | EC50 [1] | EC50 [2] | selectivity ratio [6] | further results |
| --- | --- | --- | --- | --- |
| Cc1cc(Oc2cccc(Cn3cccn3)c2)cc(C)c1Cl | 2800 nM | > 100 µM | – | – |
| Cc1cc(Oc2cccc(CN3CCOCC3)c2)cc(C)c1Cl | 3700 nM | > 100 µM | – | – |
| Cc1cc(Oc2cccc(Cn3ccnn3)c2)cc(C)c1Cl | 1100 nM | 66.8 µM | – | – |
| O=C(Cn1ccnc1[N+](=O)[O-])NCc1ccccc1 [BENZNIDAZOLE] | 1900 nM | > 50 µM | – | Activity [3]: Active; Activity [4]: Active; Activity [5]: Active |
| Cc1nnc(-c2cccc(Oc3cc(C)c(Cl)c(C)c3)c2)o1 | 14100 nM | 46.1 µM | – | – |
| Cc1cc(OCCCCCCn2ccnc2)cc(C)c1Cl | 23 nM | – | – | – |
| Clc1ccc(Oc2cccc(Cn3ccnc3)c2)cc1 | 650 nM | > 100 µM | > 150 | – |
| Cc1nnc(Cc2cccc(Oc3cc(C)c(Cl)c(C)c3)c2)s1 | 2200 nM | 3.8 µM | – | – |
| Cc1cc(Oc2cccc(Cn3cncn3)c2)cc(C)c1Cl | 1100 nM | 75.9 µM | – | – |
| Cc1cc([N+](=O)[O-])ccc1Nc1cccc(Cn2ccnc2)c1 | 72 nM | > 100 µM | > 1000 | – |
| Cc1cccc(Oc2cccc(Cn3ccnc3)c2)c1 | 330 nM | 78.7 µM | 238 | – |
| Cc1cc(Oc2cccc(CN3CCN(C)CC3)c2)cc(C)c1Cl | 6200 nM | 29.7 µM | – | – |
| Cc1cc(Oc2cccc(Cn3ccc4ccccc43)c2)cc(C)c1Cl | 10700 nM | > 100 µM | – | – |
| Clc1ccc(COc2cccc(Cn3ccnc3)c2)cc1 | 42 nM | 76.2 µM | 1810 | – |
| Cc1cc(Oc2cccc(Cn3ccnc3)c2)cc(C)c1Cl | 80 nM | 13.5 µM | 169 | Activity [7]: Active; Activity [8]: Active; remaining at 20 min [9]: 29%; permeability [10]: 209.7 nm/s; inhibition at 1 µM [11]: 19%; PPB [12]: > 99.8%; inhibition at 10 µM [13]: 94%; Stability [14]: Stable; Stability [15]: Stable; Stability [16]: -9.7%; Stability [17]: 4%; Stability [18]: Stable; Stability [19]: Stable; Activity [20]: Active; remaining at 20 min [21]: 36%; PPB [22]: > 99.8%; Stability [23]: Stable; remaining at 20 min [24]: 39%; Stability [25]: Stable; Kd [26]: 67 nM |
| c1ccc(-c2cccc(Oc3cccc(Cn4ccnc4)c3)c2)cc1 | 282 nM | 34 µM | 121 | – |
| Cc1nnc(-c2cccc(Oc3cc(C)c(Cl)c(C)c3)c2)s1 | 12300 nM | > 100 µM | – | – |

| Structure (SMILES) | EC50 [1] | EC50 [2] | selectivity ratio [6] | further results |
| --- | --- | --- | --- | --- |
| Cc1cccc(OCCCCCn2ccnc2)c1 | 443 nM | – | – | – |
| Cc1cc(Oc2cccc(Cn3nccn3)c2)cc(C)c1Cl | 5400 nM | > 100 µM | – | – |
| Cc1ccccc1Oc1cccc(Cn2ccnc2)c1 | 711 nM | 79.3 µM | 112 | Kd [26]: 180 nM |
| Cc1cc(Oc2cccc(Cn3cnc4ccccc43)c2)cc(C)c1Cl | 3700 nM | 40 µM | – | – |
| O=C(N[C@@H](Cn1ccnc1)c1ccccc1)c1ccc(-c2ccc(Cl)cc2)cc1 | – | – | – | Kd [26]: 70 nM |
| Cc1cc(Oc2cccc(Cn3cnnc3)c2)cc(C)c1Cl | 11200 nM | > 100 µM | – | – |
| Cc1cc(OCCCCCn2ccnc2)cc(C)c1Cl | 2.5 nM | – | – | – |
| O=C(Nc1cccc(Cl)c1)Nc1ccccc1-n1ccnc1 | 461 nM | – | – | – |
| Cc1cc(Oc2cccc(Cn3ncc4ccccc43)c2)cc(C)c1Cl | 13400 nM | > 100 µM | – | – |
| Cc1cc(Oc2cccc(Cn3cc4ccccc4n3)c2)cc(C)c1Cl | 9800 nM | > 100 µM | – | – |
| c1ccc(Oc2cccc(Cn3ccnc3)c2)cc1 | 1630 nM | > 100 µM | > 60 | – |
| Cc1cc(OCCCCn2ccnc2)cc(C)c1Cl | 5.1 nM | – | – | – |
| COc1cccc(Nc2cccc(Cn3ccnc3)c2)c1 | 167 nM | > 100 µM | > 500 | Kd [26]: 210 nM |
| Clc1ccc(CCOc2cccc(Cn3ccnc3)c2)cc1 | 530 nM | 71.1 µM | 134 | – |
| Cc1cc(C)cc(Oc2cccc(Cn3ccnc3)c2)c1 | 330 nM | > 100 µM | > 300 | – |
| Cc1nnc(Cc2cccc(Oc3cc(C)c(Cl)c(C)c3)c2)o1 | 3400 nM | 6.2 µM | – | – |

— ChEMBL document CHEMBL2321803, “Antitrypanosomal lead discovery: identification of a ligand-efficient inhibitor of Trypanosoma cruzi CYP51 and parasite growth” (J Med Chem, 2013)
